Test results: ChEMBL document CHEMBL2010792, “Novel glycolipid TLR2 ligands of the type Pam2Cys-α-Gal: synthesis and biological properties” (Eur J Med Chem, 2012)
Calls of active or inactive are those of the source. The rule behind the calls is not given here.

What was measured:
NKT [1] = experiment: Immunostimulatory activity in activated NKT cells assessed as induction of cell proliferation in presence of mAb directed CD1d molecules; assay type: functional, cell-based
Mus musculus [2] = organism: Mus musculus; experiment: Immunostimulatory activity in BALB/c mouse splenocytes assessed as induction of cell proliferation up to 1000 ng/ml after 3 days by [3H]-thymidine incorporation assay; assay type: functional; details: Splenocyte
How it was run: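 Spleen cells from female BALB/c mice (2×10^5/well) were cultured with agonist at 0–1000 ng/mL in RPMI 1640 containing 10% FCS, gentamicin, 10 mM HEPES and 0.05 mM 2-mercaptoethanol. [3H]-thymidine was added after 48 h, with harvest 18 h later. Result is a stimulation index (mean cpm stimulated / unstimulated) from triplicate wells.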

Mus musculus [3] = organism: Mus musculus; experiment: Immunostimulatory activity in BALB/c mouse B cells assessed as induction of cell proliferation at 0.001 ug/ml after 3 days by [3H]-thymidine incorporation assay relative to Pam2CAG; assay type: functional
How it was run: (§1)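 B cells were purified from female BALB/c spleens by negative selection (anti-CD11b, GR1, CD4 and CD8 mAbs plus magnetic beads; >90% B cells) and seeded at 1×10^5/well. Culture was in RPMI 1640 with 10% FCS, gentamicin, 10 mM HEPES and 0.05 mM 2-mercaptoethanol, across increasing agonist doses. [3H]-thymidine was added at 48 h and cells harvested 18 h later. Stimulation index = mean cpm stimulated / unstimulated; triplicates.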

Mus musculus [4] = organism: Mus musculus; experiment: Immunostimulatory activity in BALB/c mouse splenocytes assessed as induction of IL-6 secretion after 30 hrs by double-sandwich ELISA; assay type: functional; details: Splenocyte
How it was run: (§2)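 BALB/c splenocytes (2×10^5/well) were exposed to increasing agonist doses in supplemented RPMI 1640. Supernatants were collected at 30 h, stored at −20 °C, and assayed by double-sandwich ELISA. Values are pg/mL, mean of duplicates; detection limit 15 pg/mL for both IL-6 and TNF-α.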

[5] = target: Toll-like receptor 2 (Homo sapiens) (UniProt O60603); experiment: Agonist activity at TLR2 in human THP1-Blue-CD14 cells transfected with pSEAP-NF-kappaB assessed as secreted embryonic alkaline phosphatase activity treated with PBS containing 2% DMSO formulation after 19 hrs by quanti-blue colorimetric assay; assay type: functional, cell-based; details: THP-1
[6] = target: Toll-like receptor 2 (Homo sapiens) (UniProt O60603); experiment: Agonist activity at TLR2 in human HEK-Blue-2 cells; assay type: functional, cell-based
[7] = target: Toll-like receptor 2 (Homo sapiens) (UniProt O60603); experiment: Agonist activity at TLR2 in human THP1-Blue-CD14 cells transfected with pSEAP-NF-kappaB assessed as secreted embryonic alkaline phosphatase activity after 19 hrs by quanti-blue colorimetric assay relative to 0.1 uM of Pam2CAG; assay type: functional, cell-based; details: THP-1
How it was run: (§3)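 THP1-Blue-CD14 cells were grown in RPMI 1640 with glucose (4.5 mg/mL) and 10% endotoxin-free FBS at 37 °C, 5% CO2. They were plated at 1.5×10^6 cells/mL and exposed to compounds formulated in PC/PG/Chol liposomes for 19 h at 37 °C. Supernatant was then mixed with Quanti-Blue reagent for 2 h at 37 °C and OD read at 595 nm. Controls were LPS (positive) and blank PC/PG/cholesterol (80/20/50) liposomes (negative); triplicates.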

NKT [8] = experiment: Immunostimulatory activity in activated NKT cells assessed as induction of IL-4 production; assay type: functional, cell-based
Mus musculus [9] = organism: Mus musculus; experiment: Immunostimulatory activity in BALB/c mouse B cells assessed as induction of cell proliferation at 0.001 ug/ml after 3 days by [3H]-thymidine incorporation assay relative to Pam3CAG; assay type: functional; how it was run: as §1
Mus musculus [10] = organism: Mus musculus; experiment: Immunostimulatory activity in BALB/c mouse B cells assessed as induction of cell proliferation after 3 days by [3H]-thymidine incorporation assay; assay type: functional; how it was run: as §1
[11] = Induction of dendritic cell maturation in mouse D1 cells assessed as upregulation of CD40, CD54, CD80 and CD86 expression at 2.5 ug/ml after 48 hrs by flow cytometry relative to Pam3CAG; assay type: functional, cell-based
How it was run: (§4)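 D1 cells were kept in IMDM with 10% heat-decomplemented FCS, penicillin (100 IU/mL), 2 mM L-glutamine and GM-CSF (20 ng/mL). They were seeded at 2×10^5 cells/mL for 48 h, then given fresh medium with compound (DMSO/PBS 2/98) plus polymyxin B, except LPS wells, for 48 h. Cells were harvested in PBS with 2 mM EDTA, stained 20 min at 4 °C and analysed by flow cytometry.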

[12] = target: Toll-like receptor 2 (Homo sapiens) (UniProt O60603); experiment: Agonist activity at TLR2 in human THP1-Blue-CD14 cells transfected with pSEAP-NF-kappaB assessed as secreted embryonic alkaline phosphatase activity after 19 hrs by quanti-blue colorimetric assay relative to 10 uM of Pam3CAG; assay type: functional, cell-based; details: THP-1; how it was run: as §3
[13] = Induction of dendritic cell maturation in mouse D1 cells assessed as upregulation of CD40, CD54, CD80 and CD86 expression at 2.5 ug/ml after 48 hrs by flow cytometry in presence of polymyxin B; assay type: functional, cell-based; how it was run: as §4
[14] = target: Toll-like receptor 2 (Homo sapiens) (UniProt O60603); experiment: Agonist activity at TLR2 in human THP1-Blue-CD14 cells transfected with pSEAP-NF-kappaB assessed as secreted embryonic alkaline phosphatase activity treated with PC/PG/Chol liposomes formulation at 0.1 uM after 19 hrs by quanti-blue colorimetric assay in presence of anti-mTLR2 antibody; assay type: functional, cell-based; details: THP-1
How it was run: (§5)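 TLR2 in THP1-Blue-CD14 cells was neutralised with an anti-mTLR2 monoclonal antibody (100 ng/well) for 10 min before liposome-formulated agonist was added. Cells were incubated 19 h at 37 °C, and SEAP in supernatant was read by Quanti-Blue colorimetry (2 h, 37 °C, OD 595 nm). Activity was compared with cells lacking antibody; triplicates.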

[15] = Induction of dendritic cell maturation in mouse D1 cells assessed as upregulation of CD40, CD54, CD80 and CD86 expression at 2.5 ug/ml after 48 hrs by flow cytometry relative to Pam2CAG; assay type: functional, cell-based; how it was run: as §4
Mus musculus [16] = organism: Mus musculus; experiment: Immunostimulatory activity in BALB/c mouse splenocytes assessed as induction of TNFalpha secretion after 30 hrs by double-sandwich ELISA; assay type: functional; details: Splenocyte; how it was run: as §2
NKT [17] = experiment: Immunostimulatory activity in activated NKT cells assessed as induction of IFNgamma production; assay type: functional, cell-based
[18] = target: Toll-like receptor 2 (Homo sapiens) (UniProt O60603); experiment: Agonist activity at TLR2 in human THP1-Blue-CD14 cells transfected with pSEAP-NF-kappaB assessed as secreted embryonic alkaline phosphatase activity treated with PC/PG/Chol liposomes formulation after 19 hrs by quanti-blue colorimetric assay; assay type: functional, cell-based; details: THP-1; how it was run: as §3
[19] = target: Toll-like receptor 2 (Homo sapiens) (UniProt O60603); experiment: Agonist activity at TLR2 in human THP1-Blue-CD14 cells transfected with pSEAP-NF-kappaB assessed as secreted embryonic alkaline phosphatase activity treated with PC/PG/Chol liposomes formulation at 10 uM after 19 hrs by quanti-blue colorimetric assay in presence of anti-mTLR2 antibody; assay type: functional, cell-based; details: THP-1; how it was run: as §5

Toll-like receptor 2 (Homo sapiens), sequence (O60603 whole entry): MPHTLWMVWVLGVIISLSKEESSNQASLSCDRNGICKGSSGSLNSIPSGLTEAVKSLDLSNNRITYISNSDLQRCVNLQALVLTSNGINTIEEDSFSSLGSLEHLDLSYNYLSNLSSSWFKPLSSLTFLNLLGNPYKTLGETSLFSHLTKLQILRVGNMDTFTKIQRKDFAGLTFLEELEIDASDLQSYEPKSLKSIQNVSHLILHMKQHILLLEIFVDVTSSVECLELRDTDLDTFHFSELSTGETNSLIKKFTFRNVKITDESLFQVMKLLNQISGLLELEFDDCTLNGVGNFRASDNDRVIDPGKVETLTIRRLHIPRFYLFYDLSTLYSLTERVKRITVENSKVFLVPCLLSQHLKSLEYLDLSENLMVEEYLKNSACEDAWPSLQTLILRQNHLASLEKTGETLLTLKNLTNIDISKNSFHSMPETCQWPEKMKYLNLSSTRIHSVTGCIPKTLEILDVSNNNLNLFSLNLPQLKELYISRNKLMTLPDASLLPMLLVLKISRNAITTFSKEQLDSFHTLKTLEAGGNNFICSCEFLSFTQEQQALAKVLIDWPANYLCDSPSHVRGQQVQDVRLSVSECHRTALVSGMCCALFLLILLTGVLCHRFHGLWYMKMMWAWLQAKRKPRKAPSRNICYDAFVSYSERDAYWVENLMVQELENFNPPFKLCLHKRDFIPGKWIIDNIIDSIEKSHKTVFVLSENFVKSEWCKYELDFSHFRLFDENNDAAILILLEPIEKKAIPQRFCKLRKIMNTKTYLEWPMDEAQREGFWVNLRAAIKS

## CCCCCCCCCCCCCCCC(=O)OC[C@H](CSC[C@H](N)C(=O)NCCO[C@H]1O[C@@H]([C@H](O)CO)[C@H](O)[C@H]1O)OC(=O)CCCCCCCCCCCCCCC
NKT [1]
  Activity: Active
Mus musculus [2]
  Activity: Active
Mus musculus [3]
  Activity: Active
Mus musculus [4]
  Activity: Dose-dependent effect
[5]
  Activity: Active
[6]
  Activity: Active
[7]
  Activity: Active
NKT [8]
  Activity: inactive
Mus musculus [9]
  Activity: Active
Mus musculus [10]
  Activity: Dose-dependent effect
[11]
  Activity: Active
[12]
  fold change (FC): 100
[13]
  Activity: Active
[14]
  Activity: Active
[15]
  Activity: Active
Mus musculus [16]
  Activity: Dose-dependent effect
NKT [17]
  Activity: inactive
[18]
  Activity: Active

## CCCCCCCCCCCCCCCC(=O)N[C@@H](CSC[C@@H](COC(=O)CCCCCCCCCCCCCCC)OC(=O)CCCCCCCCCCCCCCC)C(=O)N[C@@H](C)C(=O)NCC(=O)O
NKT [1]
  Activity: Active
Mus musculus [2]
  Activity: Active
Mus musculus [4]
  Activity: Dose-dependent effect
[5]
  Activity: Active
[6]
  Activity: Active
NKT [8]
  Activity: inactive
[19]
  Activity: inactive
Mus musculus [10]
  Activity: Dose-dependent effect
[13]
  Activity: Active
Mus musculus [16]
  Activity: Dose-dependent effect
NKT [17]
  Activity: inactive
[18]
  Activity: Active

## CCCCCCCCCCCCCCCC(=O)OC[C@H](CSC[C@H](N)C(=O)N[C@@H](C)C(=O)NCC(=O)O)OC(=O)CCCCCCCCCCCCCCC
NKT [1]
  Activity: Active
Mus musculus [2]
  Activity: Active
Mus musculus [4]
  Activity: Dose-dependent effect
[5]
  Activity: Active
[6]
  Activity: Active
NKT [8]
  Activity: inactive
Mus musculus [10]
  Activity: Dose-dependent effect
[13]
  Activity: Active
[14]
  Activity: Active
Mus musculus [16]
  Activity: Dose-dependent effect
NKT [17]
  Activity: inactive
[18]
  Activity: Active

## CCCCCCCCCCCCCCCC(=O)OC[C@H](CSC[C@H](N)C(=O)NCCO[C@H]1O[C@H](CO)[C@H](O)[C@H](O)[C@H]1O)OC(=O)CCCCCCCCCCCCCCC
NKT [1]
  Activity: Active
Mus musculus [2]
  Activity: Active
Mus musculus [3]
  Activity: Active
Mus musculus [4]
  Activity: Dose-dependent effect
[5]
  Activity: Active
[6]
  Activity: Active
[7]
  Activity: Active
NKT [8]
  Activity: inactive
Mus musculus [9]
  Activity: Active
Mus musculus [10]
  Activity: Dose-dependent effect
[11]
  Activity: Active
[12]
  fold change (FC): 100
[13]
  Activity: Active
[14]
  Activity: Active
[15]
  Activity: Active
Mus musculus [16]
  Activity: Dose-dependent effect
NKT [17]
  Activity: inactive
[18]
  Activity: Active
